Series [1] has as its system LSCe cells. Put plainly: LSCe cell co-culture cobblestone area. Type of series: cell-based, mouse. The note with it: for selective inhibition of LSCe cells relative to normal HSPCs: co-culture; for validated hit from the screen: inhibits LSCe cells relative to normal HSPCs, no significant stromal toxicity; for EC50: read-out: EC50 for LSCe cells in co-culture (cobblestone area formation), MLL-AF9 LSCe cells in co-culture with stroma.

Series [2] relates to human AML cell lines (U937, THP-1, NOMO-1, SKM-1, NB4, and OCI-AML3). Put plainly: Human AML cell line viability screen. Type of series: cell-based. The note with it: for EC50: Homo sapiens.
The test system of the next series is AML. The note with it: phase 1 clinical trial in AML; cited from earlier work.
Another series has as its system FLT3-mutated AML. The following applies: cited from earlier work.
Another series deals with normal HSPCs. Put plainly: HSPC co-culture on primary bone marrow stromal cells. It counts as cell-based, mouse. The method, boiled down:
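Normal mouse HSPCs (400 per well) were plated in 384-well format on primary CD105⁺ bone-marrow stromal cells and held at 33°C/5% CO₂. The stroma was isolated from GFP-transgenic or wild-type C57BL/6 mice by anti-CD105 magnetic-bead selection and grown 2–3 days at 33°C before use. Test compound was run at 8–12 concentrations in duplicate, with a cytotoxic control at 22 μM.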

In another series the test system is murine AML cell lines. Briefly: Murine myeloid cell line viability. Type of series: cell-based. The following applies: Mus musculus, 72 h, read-out: EC50 against murine AML cell lines.
The subject of series [3] is patient-derived, primary human leukemia cells. Briefly: Human CAFC assay, patient-derived leukemia cells on MS-5 stroma. The following applies: lovastatin: treated 6 days, assessed at 5 weeks (2 weeks for FLT3-ITD). It counts as cell-based. The method, boiled down:
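CD34-enriched cells from bone marrow/peripheral blood of AML patients (presentation or relapse) seeded on MS-5 mouse stroma (20,000/well, 96-well, plated 1 day earlier, 37°C/5% CO₂). Seeding density set for one cobblestone per control well at 5 weeks. Medium: α-MEM, 12.5% FCS, 12.5% horse serum, monothioglycerol, 1 µM hydrocortisone, 20 ng/ml human IL-3. Test compound added next day (0.2% DMSO final) for 6 days, then rinsed and refed; half media change at 3 weeks. Score: fraction of replicate wells with ≥6 tightly packed cells beneath stroma.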

In series [4] the test system is normal HSPC (CD34+ cells from umbilical cord blood). Put plainly: Human CAFC assay, normal CD34+ cord blood cells on MS-5 stroma. It counts as cell-based. The note with it: treated 6 days, assessed at 5 weeks.
Series [5] has as its system dsRed+ LSCe cells and GFP+ HSPCs. Put plainly: Admixed LSCe cells and HSPCs co-cultured with primary BMSCs, direct treatment. The note with it: 200 nM lovastatin, assessed 5 days later. Type of series: cell-based, mouse. In outline:
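Primary BMSC monolayers from C57BL/6 mice plated in 384-well format. 3 days later, 800 dsRed⁺ LSCe cells and 1600 GFP⁺ HSPCs (UbiquitinC-GFP mice) added. Test compound or DMSO added 24 h later and incubated 5 days. Wells imaged in dsRed and GFP channels at 10x; total cell area per well quantified for each channel. Mean ± SEM of quadruplicates, two independent experiments.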

The test system of another series is MOZ-TIF2 LSCe cells. Briefly: MOZ-TIF2 LSCe cell co-culture with BMSCs. Type of series: cell-based. The following applies: Mus musculus, BMSC, read-out: EC50, MOZ-TIF2 LSCe cells in co-culture.
Series [6] deals with LSCe cells. Put plainly: Limiting dilution syngeneic transplantation of ex vivo treated LSCe co-cultures. Details: species or system mouse. The following applies: 500 to 10,000 LSCe cells, 24-hour ex vivo exposure to 5 μM lovastatin in co-culture with BMSCs.
For a further series, the system named is LSCe cells and HSPCs. The note with it: mixed cultures exposed ex vivo 48 hours to 5 μM lovastatin; relative to DMSO.
Series [7] concerns LSCe cells on pretreated OP9 stroma. Put plainly: Stromal pretreatment screen. It counts as cell-based, mouse.
In series [8] the test system is OP9 or BMSC stromal cells. Briefly: Stromal toxicity screen. It counts as cell-based, mouse. The following applies: stroma pretreatment. In outline:
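OP9 (6,750/well) or primary BMSC (2,000/well) stromal cells plated in 384-well plates. After 24 h, test compound added at 8 concentrations; incubated 72 h at 37°C/5% CO₂. Viability read by CellTiter-Glo ATP luminescence. Toxicity called when mean signal fell 3 SD (BMSC) or 5 SD (OP9) below DMSO control at concentrations below 20 μM.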

Series [9] relates to dsRed+ LSCe cells and GFP+ HSPCs. Put plainly: BMSC stromal pretreatment with admixed LSCe cells and HSPCs. Type of series: cell-based, mouse. The note with it: bone marrow stromal cells pretreated for 3 days. The method, boiled down:
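Wild-type C57BL/6 BMSC monolayers (384-well) treated with test compound for 3 days at 33°C/5% CO₂, then rinsed twice with PBS. 1200 GFP⁺ HSPCs (UbiquitinC-GFP mice) and 1200 dsRed⁺ LSCe cells plated together onto them. 5 days later, wells imaged at 10x in dsRed and GFP channels; total cell area per channel per well quantified. Mean ± SEM of quadruplicates.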

The test system of series [10] is LSCe cells. Briefly: Gene-expression profiling of LSCe cells with GSEA. The note with it: 5 μM, 6 hours, in suspension. It counts as cell-based, mouse. The method, boiled down:
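250,000 LSCe cells per sample exposed to test compound or DMSO (n = 5 and 2, respectively) for 6 h in suspension in IMDM, 10% FBS, 1% Pen-Strep. RNA extracted, amplified, and hybridized to Illumina MouseRef-8 v2.0 Expression BeadChips.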

Series [11] relates to LSCe cells. Put plainly: Mevalonate rescue of lovastatin treatment in LSCe/OP9 co-culture. It counts as cell-based, mouse. The following applies: 2 mM mevalonate, 1 μM lovastatin, OP9 stroma. The method, boiled down:
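GFP⁺ OP9 stroma (13,500 per well) was plated on gelatin-coated 96-well plates. After 24 h, 2,000 sorted mouse LSCe cells were added. About 24 h later, 2 mM mevalonolactone and/or 1 μM lovastatin were added together, at constant DMSO (0.2% final). After 3 days, medium was fully changed and reagents were re-added.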

Read-outs that look alike come from different tables or passages of the source.

On to `CC(C)n1c(/C=C/C(O)CC(O)CC(=O)O)c(-c2ccc(F)cc2)c2ccccc21` (centres unmarked) [fluvastatin], for which, in the series on LSCe cells [1], the “selective inhibition of LSCe cells relative to normal HSPCs” value is on record as “selectively inhibited LSCe cells relative to normal HSPCs”.
Consider `C=C1C(=O)O[C@H]2[C@H]1CC/C(C)=C/CC[C@@]1(C)O[C@@H]21` [parthenolide], for which the “validated hit from the screen” value in the series on LSCe cells [1] is “among the 155 validated hits”.
Regarding `CCCCc1ccc2[nH]c(NC(=O)OC)nc2c1` [parbendazole], in series [2] (read-out: EC50, AML cell line viability), the EC50 (commonly the concentration giving half of the maximal effect) is below 625 nM.
Take `CC(C)c1c(C(=O)Nc2ccccc2)c(-c2ccccc2)c(-c2ccc(F)cc2)n1CC[C@@H](O)C[C@@H](O)CC(=O)O` [atorvastatin]: in the series on LSCe cells [1], the “selective inhibition of LSCe cells relative to normal HSPCs” value is “selectively inhibited LSCe cells relative to normal HSPCs”.
For the compound `COCc1c(C(C)C)nc(C(C)C)c(/C=C/[C@@H](O)C[C@@H](O)CC(=O)O)c1-c1ccc(F)cc1` [cerivastatin], the “selective inhibition of LSCe cells relative to normal HSPCs” value in the series on LSCe cells [1] is listed as “selectively inhibited LSCe cells relative to normal HSPCs”.
As for `CCC(C)(C)C(=O)O[C@H]1C[C@@H](C)C=C2C=C[C@H](C)[C@H](CC[C@@H]3C[C@@H](O)CC(=O)O3)[C@H]21` [simvastatin], the “selective inhibition of LSCe cells relative to normal HSPCs” value in the series on LSCe cells [1] is “selectively inhibited LSCe cells relative to normal HSPCs”.
As to `CC[C@H](C)C(=O)O[C@H]1C[C@H](O)C=C2C=C[C@H](C)[C@H](CC[C@@H](O)C[C@@H](O)CC(=O)O)[C@H]21` [pravastatin], in the series with LSCe cells [1], the “scoring in LSCe co-culture assay” value was “did not score”. For the same compound, the “anti-leukemia effect in patients” value in the series on AML is “preliminary evidence of an anti-leukemia effect”. The “scoring in model of FLT3-mutated AML” value in the series on FLT3-mutated AML was “did not score”.
With `CC1=C(O)C(=O)C=C2C1=CC=C1[C@@]2(C)CC[C@@]2(C)[C@@H]3C[C@](C)(C(=O)O)CC[C@]3(C)CC[C@]12C` [celastrol], the “validated hit from the screen” value with LSCe cells [1] is listed as “among the 155 validated hits”.
For the compound `CC[C@H](C)C(=O)O[C@H]1C[C@@H](C)C=C2C=C[C@H](C)[C@H](CC[C@@H]3C[C@@H](O)CC(=O)O3)[C@H]21` [lovastatin], the EC50 in the series with LSCe cells [1] is around 200 nM; in series [2] (read-out: EC50 against human AML cell lines) it was above 2000 nM; with murine AML cell lines, above 2000 nM; with MOZ-TIF2 LSCe cells, below 250 nM. The “toxicity to normal HSPCs” value with normal HSPCs (concentrations as high as 20 μM, co-culture with BMSCs) was “no apparent toxicity”. Further, the “activity against patient-derived primary human leukemia cells (cobblestone area formation)” value in series [3] is “inhibited cobblestone area formation for all 6 patient-derived AML samples”. In addition, the “inhibition of normal HSPC cobblestone area formation” value in series [4] was “no inhibition”. Besides, the “relative inhibition of admixed LSCe cells and HSPCs” value in series [5] was “selectively inhibited the dsRed^+ leukemia cells while sparing the GFP^+ HSPCs”. Also, the “leukemia development after transplantation” value with LSCe cells [6] is reported as “only one animal in the lovastatin group developed leukemia by 11.5 weeks”. The “survival of transplanted mice” value in the series on LSCe cells and HSPCs is recorded as “survived substantially longer”.
Consider `CC1(C)C(C(=O)Nc2ccc(S(=O)(=O)c3ccc(NC(=O)C4C(C)(C)C4(C)C)cc3)cc2)C1(C)C` [BRD7116], for which the EC50 with LSCe cells [1] is 200 nM. The “activity against normal HSPCs” value in the series with normal HSPCs (co-cultured on primary BMSC stroma) is “limited activity”. In addition, in series [2] (at 20 μM), the “inhibition of AML cell lines” value is ~ 50%. For the same compound, the “change in stromal morphology” value in series [7] is reported as “not accompanied by an obvious change in stromal morphology”. Moreover, the “stromal cell viability (CellTiter-Glo)” value in series [8] is “without evidence of altered stromal cell viability”. Besides, the “activity against patient-derived primary human leukemia cells (cobblestone area formation)” value in series [3] was “showed activity”. The “relative inhibition of LSCe cells and HSPCs on pretreated stroma” value in [9] is “preferentially inhibited the LSCe cells compared to HSPCs”. For the same compound, the “transcriptional changes (GSEA)” value in the series with LSCe cells [10] is “induced transcriptional changes consistent with myeloid differentiation”.
Turning to `Cc1c(C)c2c(c(C)c1O)CCC(C)(COc1ccc(CC3SC(=O)NC3=O)cc1)O2` (centres unmarked) [troglitazone], the “sensitivity of AML cell lines” value in series [2] (concentrations as high as 35 μM) is recorded as “none of the AML cell lines tested was sensitive”. For the same compound, the “change in stromal morphology” value in series [7] is on record as “dose-dependent adipocytic change in the stroma”.
For the compound `CC(C)c1nc(N(C)S(C)(=O)=O)nc(-c2ccc(F)cc2)c1/C=C/[C@@H](O)C[C@@H](O)CC(=O)O` [rosuvastatin], in the series with LSCe cells [1], the “selective inhibition of LSCe cells relative to normal HSPCs” value is listed as “selectively inhibited LSCe cells relative to normal HSPCs”.
Take `CC(O)(CCO)CC(=O)O` (centres unmarked) [mevalonate]: the “rescue of the anti-leukemia effects of lovastatin” value in the series with LSCe cells [11] is “fully rescued”.

Values taken from article PMC4009363 (Nature chemical biology, 2013).
